In brackets after ≈: the same amount, converted by molar mass. Activity calls are given as the source filed them. The rule behind the calls is not given here.
Key:
[1] = Metabolic stability in human hepatic microsomes after 20 mins by HPLC/MS analysis; type: ADME; conditions: liver microsomes, read-out: Stability
Method in brief: (§1)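 Hepatic microsomes, 0.2 mg/mL protein, in 50 mmol/L potassium phosphate pH 7.4 with […] test compound. An NADPH-generating system (MgCl2, glucose-6-phosphate, β-NADP+, G6PDH) added at 10% of the reaction volume. Incubated at 37 °C for 0 and 20 min.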

[2] = target: T1, Extracellular calcium-sensing receptor (Homo sapiens, UniProt P41180); assay: Inhibition of CaSR expressed in CHO cells incubated with compound for 10 mins measured after 1 hr by [35S]GTPgammaS binding assay; type: functional, cell-based
T1 sequence (P41180 whole entry): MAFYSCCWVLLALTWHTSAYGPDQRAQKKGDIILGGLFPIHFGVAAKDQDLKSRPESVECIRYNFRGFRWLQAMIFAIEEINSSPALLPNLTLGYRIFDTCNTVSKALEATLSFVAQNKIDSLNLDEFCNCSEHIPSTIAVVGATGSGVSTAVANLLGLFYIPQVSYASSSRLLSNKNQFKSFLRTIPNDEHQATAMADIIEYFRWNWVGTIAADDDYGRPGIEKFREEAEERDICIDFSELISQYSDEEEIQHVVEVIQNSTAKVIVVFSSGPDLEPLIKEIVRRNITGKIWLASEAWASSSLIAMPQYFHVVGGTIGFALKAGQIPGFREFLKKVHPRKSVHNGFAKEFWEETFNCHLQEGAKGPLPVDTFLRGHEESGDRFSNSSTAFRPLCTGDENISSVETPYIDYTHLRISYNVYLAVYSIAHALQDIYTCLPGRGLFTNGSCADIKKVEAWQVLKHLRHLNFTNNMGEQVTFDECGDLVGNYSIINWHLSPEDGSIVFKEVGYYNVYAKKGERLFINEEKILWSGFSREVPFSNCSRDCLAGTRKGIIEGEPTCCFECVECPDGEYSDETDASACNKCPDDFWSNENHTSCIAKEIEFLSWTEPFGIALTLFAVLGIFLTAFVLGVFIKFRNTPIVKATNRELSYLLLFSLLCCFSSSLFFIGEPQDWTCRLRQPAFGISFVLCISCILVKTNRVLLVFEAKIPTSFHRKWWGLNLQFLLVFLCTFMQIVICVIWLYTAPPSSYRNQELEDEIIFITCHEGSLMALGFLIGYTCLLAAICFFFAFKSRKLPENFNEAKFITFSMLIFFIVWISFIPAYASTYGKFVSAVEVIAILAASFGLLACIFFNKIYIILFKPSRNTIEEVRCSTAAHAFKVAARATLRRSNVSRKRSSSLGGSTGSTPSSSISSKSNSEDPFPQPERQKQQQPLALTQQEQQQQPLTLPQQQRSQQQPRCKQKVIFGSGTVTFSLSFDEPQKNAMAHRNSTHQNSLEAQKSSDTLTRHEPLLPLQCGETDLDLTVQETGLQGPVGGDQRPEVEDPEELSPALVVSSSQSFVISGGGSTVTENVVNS
Method in brief: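 Membranes from CaSR-expressing CHO cells preincubated with compound for 10 min. Binding then run 1 h at room temperature in 20 mM HEPES pH 7.4, 100 mM NaCl, 1 mM MgCl2, 167 μg/mL DTT, 5 μM GDP, 0.4 nM [35S]GTPγS and 6 mM CaCl2. Samples filtered through GF/C and washed with PBS; radioactivity counted by scintillation. IC50 obtained by nonlinear regression.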

[3] = Metabolic stability in rat hepatic microsomes after 20 mins by HPLC/MS analysis; type: ADME; conditions: liver microsomes, read-out: Stability; method in brief: as §1
[4] = Thermodynamic solubility of the compound in aqueous buffer containing 20 mmol/L sodium glycochenodeoxycholate at pH 6.8 by HPLC analysis; type: physicochemical; conditions: aqueous buffer with 20 mmol/L sodium glycochenodeoxycholate
Method in brief: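 Compound added to pH 6.8 aqueous buffer containing 20 mmol/L sodium glycochenodeoxycholate; after incubation, precipitate removed by filtration and filtrate concentration determined by HPLC.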

Caco-2 [5] = assay: Apparent permeability across apical to basolateral side of human Caco2 cells at 10 umol/L; type: ADME, cell-based; conditions: caco-2, 10 µM, in the assay text read “basolateral to apical” for “apical to basolateral”
Method in brief: (§2)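 Confluent Caco-2 monolayers on collagen-coated polycarbonate Transwell membranes. Buffer is HBSS with 10 mmol/L HEPES, 15 mmol/L glucose and 1% BSA, pH 7.3-7.5. Compound at 10 μmol/L dosed apically (A-to-B) or basolaterally (B-to-A), 37 °C, 5% CO2. Receivers sampled at 1 and 2 h. Lucifer yellow integrity check and cell-free blank run. LC/MS/MS read-out; Papp calculated; duplicates.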

Rattus norvegicus [6] = assay: Induction of bone formation in osteopenic ovariectomized CD(SD)IGS rat model assessed as proximal tibia bone mineral density at 10 mg/kg, po administered once daily for 3 months measured after 1 day last post treatment (reference value: 649+/- 8 mg/cm3); type: functional
[7] = AUC (0 to 24 hrs) in Crl:CD(SD) rat at 10 mg/kg, po; type: ADME, organism-based; parameters: time < 24 hr, dose 10 mg/kg, route oral; conditions: plasma
Method in brief: (§3)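 Nonfasted female Crl:CD(SD) rats, 12 weeks old, n = 3, given 10 mg/kg orally as a 0.5% methylcellulose suspension. Plasma collected at 0.25, 0.5, 1, 2, 4, 8 and 24 h, deproteinized with acetonitrile, diluted with 0.01 mol/L ammonium acetate. Drug measured by HPLC on an ODS column, ammonium acetate/acetonitrile 3/7, 40 °C, UV 262 nm.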

Rattus norvegicus [8] = assay: Induction of bone formation in osteopenic ovariectomized CD(SD)IGS rat model assessed as plasma osteocalcin level at 10 mg/kg, po administered once daily for 3 months measured after 2 months by RIA (reference value: 21.1+/- 2.4 ng/ml); type: functional
[9] = Cmax in Crl:CD(SD) rat at 10 mg/kg, po; type: ADME, organism-based; parameters: dose 10 mg/kg, route oral; conditions: in vivo; method in brief: as §3
[10] = Tmax in Crl:CD(SD) rat at 10 mg/kg, po; type: ADME, organism-based; parameters: dose 10 mg/kg, route oral; conditions: in vivo; method in brief: as §3
[11] = Mean residence time in Crl:CD(SD) rat at 10 mg/kg, po; type: ADME, organism-based; parameters: dose 10 mg/kg, route oral; conditions: in vivo; method in brief: as §3
Caco-2 [12] = assay: Apparent permeability across apical to basolateral side in human Caco2 cells at 10 umol/L; type: ADME, cell-based; conditions: caco-2, 10 µM; method in brief: as §2
Rattus norvegicus [13] = assay: Induction of bone formation in osteopenic ovariectomized CD(SD)IGS rat model assessed as distal femur BMD at 10 mg/kg, po administered once daily for 3 months measured after 1 day last post treatment (reference value: 622+/- 7 mg/cm3); type: functional
Rattus norvegicus [14] = assay: Increase of PTH level in rat plasma at 10 mg/kg, po after 30 mins by ELISA; type: functional
Rattus norvegicus [15] = assay: Increase of PTH level in rat plasma at 10 mg/kg, po after 2 hrs by ELISA; type: functional, organism-based; parameters: dose 10 mg/kg

| SMILES | IC50 [2] | solubility thermodynamic [4] | also measured |
| --- | --- | --- | --- |
| CCC(CC)(NC(=O)c1cnn2c1NC(c1ccccc1)CC2(C)C)c1ccc(C)cc1.Cl (racemic) | 4.9 nM | 140 µg/mL | Papp (Caco-2 [5]): 42.7 10^-6 cm/s; Activity (Rattus norvegicus [6]): 700 mg/cm3; AUC(0-t) at 24 h [7]: 2460 ng·h/mL; Activity (Rattus norvegicus [8]): 28.4 ng/mL; Cmax [9]: 374 ng/mL; Tmax [10]: 0.67 h; MRT [11]: 5.65 h; Papp (Caco-2 [12]): 58.9 10^-6 cm/s; Activity (Rattus norvegicus [13]): 660 mg/cm3; Activity (Rattus norvegicus [14]): 120 pg/mL |
| CCOC(=O)c1ccc(C(CC)(CC)NC(=O)c2cnn3c2NC(c2ccccc2)CC3(C)C)cc1 (stereo not drawn) [listing 1 of 2 here] | – | – | microsomal CLint [1]: 91 µL/min/mg; microsomal CLint [3]: 138 µL/min/mg |
| CCC(CC)(NC(=O)c1cnn2c1NC(c1ccccc1)CC2(C)C)c1ccc(C)cc1 (racemic) | – | – | Activity (Rattus norvegicus [15]): inactive |
| CCC(CC)(NC(=O)c1cnn2c1NC(c1ccccc1)CC2(C)C)c1ccc(Cl)cc1.CS(=O)(=O)O (stereo not drawn) | – | 164 µg/mL | – |
| CCC(CC)(NC(=O)c1cnn2c1NC(c1ccccc1)CC2(C)C)c1ccc(Cl)cc1.O=S(=O)(O)O (stereo not drawn) | – | 202 µg/mL | – |
| O=C(NC(c1ccccc1)c1ccccc1)c1cnn2c1N[C@H](c1ccccc1)C[C@@H]2C(F)(F)F | 380 nM | – | – |
| CCCCC(CCCC)(NC(=O)c1cnn2c1NC(c1ccccc1)CC2(C)C)c1ccc(C(F)(F)F)cc1 (stereo not drawn) | 23 nM | – | – |
| CCC(CC)(NC(=O)c1cnn2c1NC(c1ccccc1)CC2(C)C)c1ccc(OCc2ccccc2)cc1 (stereo not drawn) | 8.5 nM | 24.3 µg/mL (≈ 46.5 µM) | microsomal CLint [1]: 48 µL/min/mg; microsomal CLint [3]: 24 µL/min/mg |
| CCC(CC)(NC(=O)c1cnn2c1NC(c1ccccc1)CC2(C)C)c1ccccc1F (stereo not drawn) | 12 nM | – | – |
| CCC(CC)(NC(=O)c1cnn2c1NC(c1ccccc1)CC2(C)C)c1ccc(Cl)cc1.Cl (stereo not drawn) | – | 126 µg/mL | AUC(0-t) at 24 h [7]: 2460 ng·h/mL; Cmax [9]: 374 ng/mL; Tmax [10]: 0.67 h; MRT [11]: 5.65 h |
| CCC(CC)(NC(=O)c1cnn2c1NC(c1ccccc1)CC2(C)C)c1ccc(C(F)(F)F)cc1 (stereo not drawn) | 7.6 nM | 4.6 µg/mL (≈ 9.49 µM) | Papp (Caco-2 [5]): 24.2 10^-6 cm/s; microsomal CLint [1]: 14 µL/min/mg; microsomal CLint [3]: 13 µL/min/mg; Papp (Caco-2 [12]): 32.7 10^-6 cm/s |
| CCC(CC)(NC(=O)c1cnn2c1N[C@H](c1ccccc1)CC2(C)C)c1ccc(C)cc1 | 31 nM | – | – |
| CCC(CC)(NC(=O)c1cnn2c1NC(c1ccccc1)CC2(C)C)c1cccc(Cl)c1 (stereo not drawn) | 17 nM | – | – |
| CC(C)(NC(=O)c1cnn2c1NC(c1ccccc1)CC2(C)C)c1ccc(C(F)(F)F)cc1 (stereo not drawn) | 3.5 nM | – | – |
| CCCC(CCC)(NC(=O)c1cnn2c1NC(c1ccccc1)CC2(C)C)c1ccc(C(F)(F)F)cc1 (stereo not drawn) | 4.4 nM | – | – |
| CCC(CC)(NC(=O)c1cnn2c1NC(c1ccccc1)CC2(C)C)c1ccc(OC(C)=O)cc1 (stereo not drawn) | 31 nM | – | – |
| CCC(CC)(NC(=O)c1cnn2c1NC(c1ccccc1)CC2(C)C)c1ccc(C)cc1 (stereo not drawn) | 5.5 nM | 15.6 µg/mL (≈ 36.2 µM) | microsomal CLint [1]: 122 µL/min/mg; microsomal CLint [3]: 164 µL/min/mg |
| CC(=O)O.CCC(CC)(NC(=O)c1cnn2c1NC(c1ccccc1)CC2(C)C)c1ccc(Cl)cc1 (stereo not drawn) | – | 202 µg/mL | – |
| O=C(NCc1ccc(C(F)(F)F)cc1)c1cnn2c1N[C@H](c1ccccc1)C[C@@H]2C(F)(F)F | 2900 nM | – | – |
| CCOC(=O)c1ccc(C(CC)(CC)NC(=O)c2cnn3c2NC(c2ccccc2)CC3(C)C)cc1 (stereo not drawn) [listing 2 of 2 here] | 5.2 nM | 5.4 µg/mL (≈ 11.1 µM) | – |
| CCC(CC)(NC(=O)c1cnn2c1NC(c1ccccc1)CC2(C)C)c1ccc(COC(C)=O)cc1 (stereo not drawn) | 14 nM | – | – |
| CCC(CC)(NC(=O)c1cnn2c1NC(c1ccccc1)CC2(C)C)c1ccc(F)cc1 (stereo not drawn) | 7.3 nM | 8.5 µg/mL (≈ 19.6 µM) | microsomal CLint [1]: 89 µL/min/mg; microsomal CLint [3]: 129 µL/min/mg |

Second part, led by results:

| IC50 [2] | solubility thermodynamic [4] | SMILES | also measured |
| --- | --- | --- | --- |
| 6.6 nM | 59.6 µg/mL (≈ 133 µM) | CCC(CC)(NC(=O)c1cnn2c1NC(c1ccccc1)CC2(C)C)c1ccc(OC)cc1 (stereo not drawn) | microsomal CLint [1]: 67 µL/min/mg; microsomal CLint [3]: 158 µL/min/mg |
| 12 nM | – | CCC(=O)Oc1ccc(C(CC)(CC)NC(=O)c2cnn3c2NC(c2ccccc2)CC3(C)C)cc1 (stereo not drawn) | – |
| – | 118 µg/mL | CCC(CC)(NC(=O)c1cnn2c1NC(c1ccccc1)CC2(C)C)c1ccc(C)cc1.CS(=O)(=O)O (stereo not drawn) | – |
| 2.3 nM | – | CCC(CC)(NC(=O)c1cnn2c1N[C@@H](c1ccccc1)CC2(C)C)c1ccc(C)cc1 | – |
| 30 nM | – | CC(C)C(NC(=O)c1cnn2c1NC(c1ccccc1)CC2(C)C)(c1ccc(C(F)(F)F)cc1)C(C)C (stereo not drawn) | – |
| 7.4 nM | 54 µg/mL (≈ 120 µM) | CCC(CC)(NC(=O)c1cnn2c1NC(c1ccccc1)CC2(C)C)c1ccc(Cl)cc1 (stereo not drawn) | Papp (Caco-2 [5]): 36.8 10^-6 cm/s; microsomal CLint [1]: 18 µL/min/mg; microsomal CLint [3]: 57 µL/min/mg; Papp (Caco-2 [12]): 52.6 10^-6 cm/s |
| 25 nM | – | CCC(CC)(NC(=O)c1cnn2c1NC(c1ccccc1)CC2(C)C)c1cccc(F)c1 (stereo not drawn) | – |
| 3.4 nM | 22.3 µg/mL (≈ 53.5 µM) | CCC(CC)(NC(=O)c1cnn2c1NC(c1ccccc1)CC2(C)C)c1ccccc1 (stereo not drawn) | microsomal CLint [1]: 209 µL/min/mg; microsomal CLint [3]: 215 µL/min/mg |
| 150 nM | – | CC1(C)CC(c2ccccc2)Nc2c(C(=O)NC(c3ccc(C(F)(F)F)cc3)(C3CCCCC3)C3CCCCC3)cnn21 (stereo not drawn) | – |

Source: ChEMBL document CHEMBL1687906, “Discovery of novel and potent orally active calcium-sensing receptor antagonists that stimulate pulselike parathyroid hormone secretion: synthesis and structure-activity relationships of tetrahydropyrazolopyrimidine derivatives” (J Med Chem, 2011)
